Source: ChEMBL document CHEMBL3244044, “Synthesis and antitumor activity of halogen-substituted 4-(3,3-dimethyl-1-triazeno)quinolines” (J Med Chem, 1978)

Columns and labels:
Mus musculus [1] = assay: Toxicity in mouse P388 cells allografted mouse at 20 mg/kg, ip qd for 9 days; format: organism-based; design: dose 20 mg/kg, route intraperitoneal; details: in vivo, 216 h
In short: (§1)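 NCI protocol. Groups of five to ten mice were inoculated intraperitoneally with about 10^6 tumor cells. Drug was given ip once daily for 9 consecutive days, starting 24 h after tumor implantation, over a range of dose levels. Toxicity was read as the average body weight change at the end of drug treatment.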

P388 [2] = assay: Antitumor activity against mouse P388 cells allografted mouse assessed as host survival at 20 mg/kg, ip qd for 9 days relative to control; format: functional; details: route intraperitoneal
In short: (§2)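 NCI protocol: groups of five to ten mice inoculated ip with approximately 10^6 P-388 or L1210 cells. Drug given over a range of dose levels starting 24 h after implantation, once daily for 9 consecutive days. Survival expressed as %T/C = (average survival of treated)/(average survival of control) × 100.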

Mus musculus [3] = assay: Toxicity in mouse P388 cells allografted mouse at 40 mg/kg, ip qd for 9 days; format: organism-based; design: dose 40 mg/kg, route intraperitoneal; details: in vivo, 216 h; in short: as §1
P388 [4] = assay: Antitumor activity against mouse P388 cells allografted mouse assessed as host survival at 40 mg/kg, ip qd for 9 days relative to control; format: functional; details: route intraperitoneal; in short: as §2
L1210 [5] = assay: Antitumor activity against mouse L1210 cells allografted mouse assessed as host survival at 50 mg/kg, ip qd for 9 days relative to control; format: functional; details: route intraperitoneal; in short: as §2
Mus musculus [6] = assay: Toxicity in mouse P388 cells allografted mouse at 60 mg/kg, ip qd for 9 days; format: organism-based; design: dose 60 mg/kg, route intraperitoneal; details: in vivo, 216 h; in short: as §1
Mus musculus [7] = assay: Toxicity in mouse L1210 cells allografted mouse at 50 mg/kg, ip qd for 9 days; format: organism-based; design: dose 50 mg/kg, route intraperitoneal; details: in vivo, 216 h
In short: (§3)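 Groups of five to ten mice were inoculated ip with about 10^6 L1210 cells and dosed once daily for 9 consecutive days beginning 24 h post-implantation. Toxicity was taken as the average body weight change at the end of drug treatment.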

L1210 [8] = assay: Antitumor activity against mouse L1210 cells allografted mouse assessed as host survival at 60 mg/kg, ip qd for 9 days relative to control; format: functional; details: route intraperitoneal; in short: as §2
Mus musculus [9] = assay: Toxicity in mouse L1210 cells allografted mouse at 60 mg/kg, ip qd for 9 days; format: organism-based; design: dose 60 mg/kg, route intraperitoneal; details: in vivo, 216 h; in short: as §3
P388 [10] = assay: Antitumor activity against mouse P388 cells allografted mouse assessed as host survival at 60 mg/kg, ip qd for 9 days relative to control; format: functional; details: route intraperitoneal; in short: as §2
B16 [11] = assay: Antitumor activity against mouse B16 cells allografted mouse assessed as host survival at 116.7 mg/kg, ip qd for 9 days relative to control; format: functional; details: route intraperitoneal
In short: (§4)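 B16 melanoma-bearing mice given drug ip once daily for 9 days, starting 24 h after tumor implantation. Read-out is average survival in days, expressed as %T/C = (average survival of treated mice)/(average survival of control mice) × 100.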

B16 [12] = assay: Antitumor activity against mouse B16 cells allografted mouse assessed as host survival at 42 mg/kg, ip qd for 9 days relative to control; format: functional; details: route intraperitoneal; in short: as §4
Mus musculus [13] = assay: Toxicity in mouse P388 cells allografted mouse at 90 mg/kg, ip qd for 9 days; format: organism-based; design: dose 90 mg/kg, route intraperitoneal; details: in vivo, 216 h; in short: as §1
L1210 [14] = assay: Antitumor activity against mouse L1210 cells allografted mouse assessed as host survival at 90 mg/kg, ip qd for 9 days relative to control; format: functional; details: route intraperitoneal; in short: as §2
Mus musculus [15] = assay: Toxicity in mouse P388 cells allografted mouse at 80 mg/kg, ip qd for 9 days; format: organism-based; design: dose 80 mg/kg, route intraperitoneal; details: in vivo, 216 h; in short: as §1
B16 [16] = assay: Antitumor activity against mouse B16 cells allografted mouse assessed as host survival at 70 mg/kg, ip qd for 9 days relative to control; format: functional; details: route intraperitoneal; in short: as §4
Mus musculus [17] = assay: Toxicity in mouse B16 cells allografted mouse at 116.7 mg/kg, ip qd for 9 days; format: organism-based; design: dose 116.7 mg/kg, route intraperitoneal; details: in vivo, 216 h
In short: (§5)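 Mice bearing B16 melanoma, dosed ip once daily for 9 days from 24 h after tumor implantation. Toxicity is recorded as the average body weight change at the end of drug treatment.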

Mus musculus [18] = assay: Toxicity in mouse B16 cells allografted mouse at 42 mg/kg, ip qd for 9 days; format: organism-based; design: dose 42 mg/kg, route intraperitoneal; details: in vivo, 216 h; in short: as §5
Mus musculus [19] = assay: Toxicity in mouse P388 cells allografted mouse at 70 mg/kg, ip qd for 9 days; format: organism-based; design: dose 70 mg/kg, route intraperitoneal; details: in vivo, 216 h; in short: as §1
P388 [20] = assay: Antitumor activity against mouse P388 cells allografted mouse assessed as host survival at 80 mg/kg, ip qd for 9 days relative to control; format: functional; details: route intraperitoneal; in short: as §2
Mus musculus [21] = assay: Toxicity in mouse L1210 cells allografted mouse at 90 mg/kg, ip qd for 9 days; format: organism-based; design: dose 90 mg/kg, route intraperitoneal; details: in vivo, 216 h; in short: as §1
L1210 [22] = assay: Antitumor activity against mouse L1210 cells allografted mouse assessed as host survival at 80 mg/kg, ip qd for 9 days relative to control; format: functional; details: route intraperitoneal; in short: as §2
Mus musculus [23] = assay: Toxicity in mouse B16 cells allografted mouse at 70 mg/kg, ip qd for 9 days; format: organism-based; design: dose 70 mg/kg, route intraperitoneal; details: in vivo, 216 h; in short: as §5
P388 [24] = assay: Antitumor activity against mouse P388 cells allografted mouse assessed as host survival at 90 mg/kg, ip qd for 9 days relative to control; format: functional; details: route intraperitoneal; in short: as §2
Mus musculus [25] = assay: Toxicity in mouse L1210 cells allografted mouse at 80 mg/kg, ip qd for 9 days; format: organism-based; design: dose 80 mg/kg, route intraperitoneal; details: in vivo, 216 h; in short: as §1
P388 [26] = assay: Antitumor activity against mouse P388 cells allografted mouse assessed as host survival at 70 mg/kg, ip qd for 9 days relative to control; format: functional; details: route intraperitoneal; in short: as §2
L1210 [27] = assay: Antitumor activity against mouse L1210 cells allografted mouse assessed as host survival at 70 mg/kg, ip qd for 9 days relative to control; format: functional; details: route intraperitoneal; in short: as §2
Mus musculus [28] = assay: Toxicity in mouse L1210 cells allografted mouse at 70 mg/kg, ip qd for 9 days; format: organism-based; design: dose 70 mg/kg, route intraperitoneal; details: in vivo, 216 h; in short: as §3
L1210 [29] = assay: Antitumor activity against mouse L1210 cells allografted mouse assessed as host survival at 100 mg/kg, ip qd for 9 days relative to control; format: functional; details: route intraperitoneal; in short: as §2
[30] = Binding affinity to synthetic melanin at 5.8 mg/100 mL after 15 mins by UV-spectroscopic analysis; format: physicochemical; details: 0.25 h
In short: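 Synthetic melanin was made from DL-Dopa with tyrosinase in 0.1 M phosphate pH 6.6 at 37 °C for 4 h. Melanin suspension (1.1 mg dry weight) was mixed with phosphate buffer (0.05 M, pH 6.4, 5% Me2SO), water, and 1 mL of drug solution (5.8 mg/100 mL). The mixture was shaken 15 min at room temperature and filtered. Unbound drug in the filtrate was measured by UV against a drug-free blank.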

Mus musculus [31] = assay: Toxicity in mouse B16 cells allografted mouse at 130 mg/kg, ip qd for 9 days; format: organism-based; design: dose 130 mg/kg, route intraperitoneal; details: in vivo, 216 h; in short: as §5
B16 [32] = assay: Antitumor activity against mouse B16 cells allografted mouse assessed as host survival at 216 mg/kg, ip qd for 9 days relative to control; format: functional; details: route intraperitoneal; in short: as §4
Mus musculus [33] = assay: Toxicity in mouse B16 cells allografted mouse at 360 mg/kg, ip qd for 9 days; format: organism-based; design: dose 360 mg/kg, route intraperitoneal; details: in vivo, 216 h; in short: as §5
B16 [34] = assay: Antitumor activity against mouse B16 cells allografted mouse assessed as host survival at 130 mg/kg, ip qd for 9 days relative to control; format: functional; details: route intraperitoneal; in short: as §4
B16 [35] = assay: Antitumor activity against mouse B16 cells allografted mouse assessed as host survival at 360 mg/kg, ip qd for 9 days relative to control; format: functional; details: route intraperitoneal; in short: as §4
P388 [36] = assay: Antitumor activity against mouse P388 cells allografted mouse assessed as host survival at 100 mg/kg, ip qd for 9 days relative to control; format: functional; details: route intraperitoneal; in short: as §2
Mus musculus [37] = assay: Toxicity in mouse B16 cells allografted mouse at 216 mg/kg, ip qd for 9 days; format: organism-based; design: dose 216 mg/kg, route intraperitoneal; details: in vivo, 216 h; in short: as §5

SMILES: CN(C)/N=N\c1ccnc2cc(I)ccc12
- Activity (Mus musculus [1]): 10.8%
- T/C (P388 [2]): 117%
- Activity (Mus musculus [3]): 5.7%
- T/C (P388 [4]): 130%
- T/C (L1210 [5]): 107%
- Activity (Mus musculus [6]): -5.2%
- Activity (Mus musculus [7]): 4.9%
- T/C (L1210 [8]): 131%
- Activity (Mus musculus [9]): 2.9%
- T/C (P388 [10]): 127%

SMILES: CN(C)/N=N\c1ccnc2c(I)cccc12
- Survival (B16 [11]): 19.3 days
- T/C (B16 [11]): 92%
- Survival (B16 [12]): 20 days
- T/C (B16 [12]): 97%
- Activity (Mus musculus [13]): -1.6%
- T/C (L1210 [14]): 139%
- Activity (Mus musculus [15]): -2.4%
- Survival (B16 [16]): 20.8 days
- T/C (B16 [16]): 99%
- Activity (Mus musculus [17]): -4.6%
- Activity (Mus musculus [18]): -1.3%
- Activity (Mus musculus [19]): 8.2%
- T/C (P388 [20]): 120%
- Activity (Mus musculus [21]): -7%
- T/C (L1210 [22]): 129%
- Activity (Mus musculus [23]): -1.5%
- T/C (P388 [24]): 116%
- Activity (Mus musculus [25]): -6.9%
- T/C (P388 [26]): 120%
- T/C (L1210 [27]): 127%
- Activity (Mus musculus [28]): 7.7%

SMILES: CN(C)/N=N/c1[nH]cnc1C(N)=O [DACARBAZINE]
- T/C (L1210 [29]): 167%
- Activity [30]: 19.3%
- Activity (Mus musculus [31]): -2.9%
- Survival (B16 [32]): 22.8 days
- T/C (B16 [32]): 109%
- Activity (Mus musculus [33]): -3%
- Survival (B16 [34]): 22 days
- T/C (B16 [34]): 105%
- Survival (B16 [35]): 16 days
- T/C (B16 [35]): 76%
- T/C (P388 [36]): 150%
- Activity (Mus musculus [37]): -3.2%
